Source: PubChem
CHRM1 PAM: potentiates human M1 receptor response to acetylcholine; P11229; CHO-K1 hM1, Fluo-8 calcium fluorescence, ACh EC20; 0% = ACh EC20, 100% = maximal ACh; activation, % at 3 µM; actives 0.088% (n = 360,000); AID 588819; in the data active = activation above about 19%, passing the limit was not always enough
TAAR1 ag: agonists of human TAAR1 | activation, % at 3 µM | Q96RJ0 | actives 0.99% (n = 360,000) | AID 624467 | CHO RD-HGA16 TAAR1, Fluo-8 calcium fluorescence; vehicle wells 0%, saturating PEA agonist 100%;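 active = activation above the mean activation of all test compounds in the run plus 3 SD, cut at about 38% in these data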
Target sequence (Q96RJ0 whole entry, looked up): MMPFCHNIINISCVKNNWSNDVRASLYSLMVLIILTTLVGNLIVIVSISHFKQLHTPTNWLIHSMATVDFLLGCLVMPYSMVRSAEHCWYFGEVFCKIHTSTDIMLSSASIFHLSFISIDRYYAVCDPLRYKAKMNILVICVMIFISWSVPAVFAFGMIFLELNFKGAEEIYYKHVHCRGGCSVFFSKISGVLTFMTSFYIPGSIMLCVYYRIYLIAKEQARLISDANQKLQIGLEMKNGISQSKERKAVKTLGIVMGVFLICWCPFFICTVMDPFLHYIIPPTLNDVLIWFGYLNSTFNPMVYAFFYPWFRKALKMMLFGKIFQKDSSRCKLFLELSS
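System: CHO-derived RD-HGA16 cells with stable Gα16 and human TAAR1. Times: 17-24 h plating, Fluo-8 75 min 37 °C, 30 min RT. Measured by: calcium-sensitive Fluo-8 signal, excitation 470-495, emission 515-575 nm. Read-out basis: % activation relative to PEA EC100 response. Control set: DMSO and PEA EC100. Repeats: no replicates (n 1).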
M1 ag: activates human CHRM1 receptor; CHO-K1 hM1, Fluo-8 calcium fluorescence, agonist mode; 0% DMSO, 100% acetylcholine EC100; activation, % at 3 µM; actives 0.33% (n = 360,000); P11229;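 active = activation above the run's mean compound activation plus 3 SD, cut at about 16% in these data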;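 note: peak over basal fluorescence ratio within a 140 s kinetic read after compound addition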
CHRM1 antagonist: human CHRM1 antagonism | AID 588852 | P11229 | CHO-K1 hM1, Fluo-8 calcium fluorescence, ACh EC80 antagonist | inhibition, % at 3 µM | actives 1.3% (n = 360,000);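 active = percent inhibition above its own plate's cutoff, namely the mean of that plate's compound wells plus 3 SD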;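 note: peak over basal fluorescence ratio during 140 s after agonist addition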
TAAR1 antagonist: antagonists of human TAAR1. Q96RJ0. CHO RD-HGA16 TAAR1, Fluo-8 calcium fluorescence, antagonist. inhibition, % at 3 µM. actives 1.5% (n = 360,000). AID 624466;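 active = inhibition above a per-plate cutoff, the mean inhibition of test compounds on that plate plus 3 SD, cut at about 49% in these data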
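Test system: RD-HGA16 CHO cells with stable hTAAR1 and Gα16 / Probe or stimulus: EC80 β-phenethylamine stimulus / Times: seeding 17-24 h prior, 75-min 37 °C, 30-min RT dye loading / Detection: Fluo-8 calcium-sensitive fluorescence / Read-out basis: % inhibition scaled between DMSO and EC80 PEA controls / Repeats: singlicate, one well per test compound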
nonsel antag count: counter-screen for TAAR1 antagonists: nonselective antagonists. shares compounds with TAAR1 antagonist. counterscreen cell line, calcium fluorescence, antagonist mode. inhibition, % at 3 µM. actives 77% (n = 2,400); in the data active = inhibition above about 22%;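 note: CHO-Ga16 host cells stimulated with ATP at an EC80 level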
TAAR1 antag conf: human TAAR1 antagonism, confirmed. inhibition, % at 3 µM. AID 651785. shares compounds with TAAR1 antagonist. actives 40% (n = 2,400). TAAR1-expressing cells, fluorescence antagonist read-out; in the data active = inhibition above about 49%;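 note: CHO-Ga16 host cells challenged with agonist PEA near its EC80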
Ga16 ag counter: nonselective Ga16 agonist in TAAR1 antagonist counter-screen; shares compounds with TAAR1 antagonist; Ga16-expressing cells, calcium fluorescence, agonist counterscreen; activation, % at 3 µM; actives 18% (n = 2,400); in the data active = activation above about 12%
TAAR1 ag counter: counter-screen for human TAAR1 antagonists: TAAR1 agonists; shares compounds with TAAR1 antagonist; hTAAR1 cell line, fluorescence activation, agonist mode; activation, % at 3 µM; actives 2% (n = 2,400); AID 651955; in the data active = activation above about 37%;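 note: CHO cells stably expressing TAAR1 with calcium dye readout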
Of the large screens only hits and unclear results are named; the others gave an inactive call (follow-up assays come after a bar, where shown). Only some compounds are listed: those with a hit (about 3.4% of all), similar ones and a draw of the others.

c1ccc(CCC2Cc3ccccc3N2)cc1 (stereo unspecified)	none
CC1CCc2cc(F)ccc2N1C(=O)CSc1nnc2c(n1)[nH]c1ccccc12 (stereo unspecified)	TAAR1 antagonist 56 | nonsel antag count 34 | TAAR1 antag conf 58 | Ga16 ag counter inactive | TAAR1 ag counter inactive
O=C(NCCN1C(=O)S/C(=C\c2ccccc2)C1=O)c1cc(S(=O)(=O)N2CCOCC2)c(Cl)cc1Cl	CHRM1 antagonist 43, TAAR1 antagonist 78 | nonsel antag count 50 | TAAR1 antag conf 70 | Ga16 ag counter 19 | TAAR1 ag counter inactive
C[C@H]1CN(C(=O)OC(C)(C)C)CCN1c1ccc(N2CCS(=O)(=O)CC2)c(C#N)c1	TAAR1 antagonist 67 (no result: CHRM1 PAM, M1 ag, CHRM1 antagonist) | nonsel antag count 47 | TAAR1 antag conf 60 | Ga16 ag counter 16 | TAAR1 ag counter inactive
C#CCN1CC(COc2ccccc2)Oc2cccc(Oc3ccc(SC)c(C)c3)c2S1(=O)=O (stereo unspecified)	none (no result: CHRM1 PAM, M1 ag, CHRM1 antagonist)
CCCCNC(=O)c1nc(-c2cc3ccccc3[nH]2)oc1-c1ccccc1	none (no result: CHRM1 PAM, M1 ag, CHRM1 antagonist)
COc1ccc(CC(=O)NCC2CCN(C(=O)C(=O)c3cc4ccccc4o3)CC2)cc1	none (no result: CHRM1 PAM, M1 ag, CHRM1 antagonist)
COc1cccc(-c2nc(CS(=O)(=O)CC(=O)N3CCN(C)CC3)c(C)o2)c1	none
CCOC(=O)CC(=O)CSc1nc(N)c(C#N)c(-c2ccc(Cl)cc2)c1C#N	none
O=C1c2ccccc2C(c2nnnn2Cc2ccccc2)N1CCc1ccc(O)cc1 (stereo unspecified)	TAAR1 antagonist 67.1 (no result: CHRM1 PAM, M1 ag, CHRM1 antagonist) | nonsel antag count 28.4 | TAAR1 antag conf 52.8 | Ga16 ag counter inactive | TAAR1 ag counter inactive
CCn1c(SCC(=O)Nc2ccccc2N2CCCCC2)nc2c1c(=O)n(C)c(=O)n2C	TAAR1 antagonist 54.7 | nonsel antag count 26.6 | TAAR1 antag conf inactive | Ga16 ag counter inactive | TAAR1 ag counter inactive
C#CCN(C[C@H]1[C@H](OC(=O)Nc2c(C)noc2C)[C@H](OC(=O)Nc2c(C)noc2C)CN(C(=O)OC(C)C)N1C(=O)OC(C)C)S(=O)(=O)c1ccc(C)cc1	none (no result: CHRM1 PAM, M1 ag, CHRM1 antagonist)
COc1ccccc1N(C)S(=O)(=O)c1ccc(C(=O)Nc2cccc(Br)c2)cc1	TAAR1 antagonist 69.6 | nonsel antag count 36.4 | TAAR1 antag conf inactive | Ga16 ag counter inactive | TAAR1 ag counter inactive
Cc1ccccc1C(=O)Nc1cccc(NC(=S)NC(=O)c2cccs2)c1	none
CC1(C)C(=O)Nc2ccccc2N1C(=O)COC(=O)/C=C/c1ccc(OC(F)F)cc1	TAAR1 antagonist 57 | nonsel antag count 31 | TAAR1 antag conf inactive | Ga16 ag counter 12 | TAAR1 ag counter inactive
O=C1NC(c2ccccc2)(c2ccccc2)C(=O)N1CNc1ccccn1	none (no result: CHRM1 PAM, M1 ag, CHRM1 antagonist)
O=C(CCn1c(=O)oc2ccccc21)N(Cc1ccccc1)c1ccccc1	TAAR1 antagonist 69.5 | nonsel antag count 23.3 | TAAR1 antag conf 49.8 | Ga16 ag counter inactive | TAAR1 ag counter inactive
Oc1ccc(-c2nc3ccccn3c2NCc2ccc3c(c2)OCO3)cc1	TAAR1 antagonist 55 | nonsel antag count 30 | TAAR1 antag conf 53 | Ga16 ag counter inactive | TAAR1 ag counter inactive
COc1cccc2cc(CC(=O)c3cc(C)ccc3C)c(=O)oc12	TAAR1 antagonist 58 | nonsel antag count 29 | TAAR1 antag conf 49 | Ga16 ag counter inactive | TAAR1 ag counter inactive
S=C(NCCc1ccccc1)Nc1ccc(Cl)cc1	none
C[C@@H]1OC(C2CCCCC2)N(C)[C@H]2C[C@H]3c4[nH]c5cccc(-c6ccccc6)c5c4CCN3C(=O)[C@@H]12 (stereo partly specified)	none (no result: CHRM1 PAM, M1 ag, CHRM1 antagonist)
CCCCOCC1CN(CCCC)S(=O)(=O)c2c(cccc2Sc2ccc(SC)cc2)O1 (stereo unspecified)	none (no result: CHRM1 PAM, M1 ag, CHRM1 antagonist)
COc1cc(-c2noc(C)c2C#Cc2ccsc2)cc(OC)c1OC	TAAR1 antagonist 65 | nonsel antag count inactive | TAAR1 antag conf inactive | Ga16 ag counter inactive | TAAR1 ag counter inactive
